According to ChEMBL document CHEMBL1154135, “Macaflavanones A-G, prenylated flavanones from the leaves of Macaranga tanarius” (J Nat Prod, 2008):
Activity calls are given as the source filed them. No cut-off for these calls is given here.

What was measured:
KB = assay: Cytotoxicity against human KB cells after 72 hrs by MTT assay; assay type: functional, cell-based
Summary of the method: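 KB cells seeded at 3 × 10^3 cells/well in DMEM with 10% FBS, amphotericin B (0.5 µg/ml) and kanamycin sulfate (100 µg/mL), 37 °C, 5% CO2. After 24 h, samples in 10% DMSO added; incubated 72 h. MTT (0.5 mg/mL) added for 1.5 h, formazan dissolved in DMSO, absorbance at 540 nm minus 620 nm. % inhibition vs control; etoposide positive control; means with SD, triplicate.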

A549 = assay: Cytotoxicity against human A549 cells after 72 hrs by MTT assay; assay type: functional, cell-based; details: for IC50: A549, 72 h
Summary of the method: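 A549 cells exposed 72 h to samples added in 10% DMSO after a 24 h pre-culture at 37 °C, 5% CO2. MTT (0.5 mg/mL) in DMEM for 1.5 h, formazan dissolved in DMSO, absorbance at 540 nm minus 620 nm. % inhibition relative to untreated control gives IC50; etoposide positive control; means with SD from triplicate experiments.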

Compound `COc1cc([C@@H]2c3cc4c(cc3[C@@H](O[C@@H]3O[C@@H]5CO[C@@H](C)O[C@H]5[C@H](O)[C@H]3O)[C@H]3COC(=O)[C@H]23)OCO4)cc(OC)c1O` [ETOPOSIDE] has an IC50 (KB) of 1.25 µM and an IC50 (A549) of 8.37 µM.
For `CC(C)=CCC[C@@]1(C)CCc2c([C@@H]3CC(=O)c4c(cc(O)c(CC=C(C)C)c4O)O3)ccc(O)c2O1`, the Activity (KB) was “inactive” and the Activity (A549) was “inactive”.
Compound `CC(C)=CCC[C@]1(C)CCc2c([C@@H]3CC(=O)c4c(cc(O)c(CC=C(C)C)c4O)O3)ccc(O)c2O1` [MACAFLAVANONE G] has an IC50 (KB) of 12.3 µM and an IC50 (A549) of 13.4 µM.
For `CC(C)=CCC/C(C)=C/Cc1c([C@@H]2CC(=O)c3c(cc4c(c3O)C=CC(C)(C)O4)O2)ccc(O)c1O`, the Activity (KB) was “inactive” and the Activity (A549) was “inactive”.
In the case of `CC(C)=CCC[C@@]1(C)C=Cc2c([C@@H]3CC(=O)c4c(cc(O)c(CC=C(C)C)c4O)O3)ccc(O)c2O1`, the Activity (KB) is reported as “inactive” and the Activity (A549) is reported as “inactive”.
In the case of `CC(C)=CCC/C(C)=C/Cc1c([C@@H]2CC(=O)c3c(cc4c(c3O)CCC(C)(C)O4)O2)ccc(O)c1O`, the Activity (KB) is reported as “inactive” and the Activity (A549) is reported as “inactive”.
For `CC(C)=C/C=C/[C@@]1(C)CCc2c([C@@H]3CC(=O)c4c(cc(O)c(CC=C(C)C)c4O)O3)ccc(O)c2O1`, the Activity (KB) was “inactive” and the Activity (A549) was “inactive”.
With `CC(C)=C/C=C/[C@]1(C)CCc2c([C@@H]3CC(=O)c4c(cc(O)c(CC=C(C)C)c4O)O3)ccc(O)c2O1` the Activity (KB) was “inactive” and the Activity (A549) was “inactive”.
